Results from ChEMBL document CHEMBL1153527, “Discovery of a novel series of quinolone and naphthyridine derivatives as potential topoisomerase I inhibitors by scaffold modification” (J Med Chem, 2009).
Activity calls are given as the source filed them. The calls are words filed in the database; no cut-off is given here.

Key:
HT-29 [1] = test: Cell cycle distribution in human HT-29 cells assessed as accumulation at sub-G1 phase at 0.1 uM after 48 hrs by flow cytometry; assay type: functional, cell-based
In short: (§1)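 HT-29 cells were exposed to vehicle or compound for 6, 12, 24 or 48 h. Attached and floating cells were collected by trypsin-EDTA, fixed in 70% ethanol, and treated with 0.1% Triton X-100 for 30 min. They were stained with 50 μg/mL PI plus 50 μg/mL RNase A for 30 min in the dark at room temperature. 10000 cells were read by FL2 at 488 nm excitation. S-phase and sub-G1 (apoptotic) fractions are expressed as % of total cells.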

HT-29 [2] = test: Cytotoxicity against human HT-29 cells expressing p53 mutant after 48 hrs by SRB assay; assay type: functional, cell-based; conditions: HT-29, 48 h
In short: (§2)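 Cell lines came from CCRC, Taiwan. Cells were seeded at about 5 × 10^3 per well and left overnight. They were then given serum-free medium containing 0-10 μM compound (0.08-10 μM serial dilutions) for 48 h at 37 °C. Cells were fixed with TCA (10% final), stained with SRB (0.4% final), and the dye was dissolved in 10 mM Tris with A515 read. IC50 was taken from a fitted log concentration-response curve.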

HT-29 [3] = test: Cell cycle distribution in human HT-29 cells assessed as accumulation at S phase at 0.1 uM after 6 hrs by flow cytometry; assay type: functional, cell-based; in short: as §1
HT-29 [4] = test: Induction of apoptosis in human HT-29 cells assessed as increase in accumulation at sub-G1 phase at 0.1 uM after 48 hrs by flow cytometry; assay type: functional; in short: as §1
[5] = Cytotoxicity against p53-deficient human Hep3B cells after 48 hrs by SRB assay; assay type: functional, cell-based, Hep 3B2; in short: as §2
U-937 = test: Cytotoxicity against human U937 cells expressing p53 mutant after 48 hrs by SRB assay; assay type: functional, cell-based; conditions: U-937, 48 h
[6] = Cytotoxicity against estrogen receptor-negative human […] cells expressing p53 mutant after 48 hrs by SRB assay; assay type: functional, cell-based; in short: as §2
HepG2 = test: Cytotoxicity against human HepG2 cells expressing wild type p53 after 48 hrs by SRB assay; assay type: functional, cell-based; conditions: HepG2, 48 h; in short: as §2
[7] = target: T1, DNA topoisomerase 1 (Homo sapiens) (UniProt P11387); test: Induction of human topoisomerase 1-mediated chromosomal DNA strand breaks in HT-29 cells at 10 uM after 1 hr by comet assay; assay type: cell-based
T1 sequence (whole entry): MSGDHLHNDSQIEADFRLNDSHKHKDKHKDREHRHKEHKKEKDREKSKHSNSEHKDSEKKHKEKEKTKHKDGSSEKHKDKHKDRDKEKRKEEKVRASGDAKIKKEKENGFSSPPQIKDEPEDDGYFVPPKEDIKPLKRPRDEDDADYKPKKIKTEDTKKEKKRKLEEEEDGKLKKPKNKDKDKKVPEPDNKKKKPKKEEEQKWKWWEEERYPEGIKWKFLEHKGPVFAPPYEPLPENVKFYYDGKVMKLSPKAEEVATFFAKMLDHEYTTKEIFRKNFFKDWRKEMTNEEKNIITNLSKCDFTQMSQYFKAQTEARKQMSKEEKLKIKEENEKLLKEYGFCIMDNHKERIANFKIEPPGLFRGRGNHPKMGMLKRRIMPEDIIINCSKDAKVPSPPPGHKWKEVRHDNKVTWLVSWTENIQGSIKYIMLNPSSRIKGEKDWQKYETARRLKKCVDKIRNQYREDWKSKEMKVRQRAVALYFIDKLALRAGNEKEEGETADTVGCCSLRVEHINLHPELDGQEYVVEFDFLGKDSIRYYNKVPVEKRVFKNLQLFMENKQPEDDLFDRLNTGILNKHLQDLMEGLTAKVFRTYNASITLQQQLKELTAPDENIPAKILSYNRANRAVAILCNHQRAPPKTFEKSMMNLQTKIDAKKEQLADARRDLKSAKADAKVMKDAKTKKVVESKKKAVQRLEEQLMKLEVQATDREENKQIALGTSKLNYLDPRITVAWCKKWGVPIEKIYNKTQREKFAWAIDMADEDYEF
In short: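 HT-29 cells were seeded at 1 × 10^4 per well and attached overnight, then treated for 1 h. Untreated cells served as negative control. Cells in low-melting agarose on precoated slides were lysed at pH 10.5 for 30 min at 4 °C and unwound in 300 mM NaOH/1 mM EDTA (pH >13) for 30 min at 4 °C. Electrophoresis ran 10 min at 16 V, with SYBR Gold staining. Read-out was mean % tail DNA from ≥50 nuclei, duplicates in three independent experiments.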

AGS = test: Cytotoxicity against human AGS cells expressing wild type p53 after 48 hrs by SRB assay; assay type: functional, cell-based; in short: as §2
HeLa = test: Cytotoxicity against p53-deficient human HeLa cells after 48 hrs by SRB assay; assay type: functional, cell-based; in short: as §2
HT-29 [8] = test: Cell cycle distribution in human HT-29 cells assessed as accumulation at S phase at 0.1 uM after 12 hrs by flow cytometry; assay type: functional, cell-based; in short: as §1
THP-1 = test: Cytotoxicity against human THP1 cells expressing p53 mutant after 48 hrs by SRB assay; assay type: functional, cell-based; conditions: THP-1, 48 h
HT-29 [9] = test: Cell cycle distribution in human HT-29 cells assessed as accumulation at S phase at 0.1 uM after 48 hrs by flow cytometry; assay type: functional, cell-based; in short: as §1
HT-29 [10] = test: Cell cycle distribution in human HT-29 cells assessed as accumulation at S phase at 0.1 uM after 24 hrs by flow cytometry; assay type: functional, cell-based; in short: as §1
A549 = test: Cytotoxicity against human A549 cells expressing wild type p53 after 48 hrs by SRB assay; assay type: functional, cell-based; conditions: A549, 48 h; in short: as §2
MCF7 = test: Cytotoxicity against estrogen receptor-positive human MCF7 cells expressing wild type p53 after 48 hrs by SRB assay; assay type: functional, cell-based; conditions: MCF7, 48 h; in short: as §2
K562 = test: Cytotoxicity against p53-deficient human K562 cells after 48 hrs by SRB assay; assay type: functional, cell-based; conditions: K562, 48 h
PC-3 = test: Cytotoxicity against p53-deficient human PC3 cells after 48 hrs by SRB assay; assay type: functional, cell-based; conditions: PC-3, 48 h; in short: as §2
HT-29 [11] = test: Antitumor activity against human HT-29 cells xenografted in athymic BALB/c nude mouse at 5 mg/kg, ip for 2 days measured after 30 days relative to placebo control; assay type: functional; conditions: route intraperitoneal
In short: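 Female athymic BALB/c nude mice (35-40 days old, 18-22 g). HT-29 tumours first grown from 1 × 10^7 cells injected s.c. in the axillary fossa, then excised and transplanted. Treatment started at 100-300 mm3. Groups of n=6 were dosed i.p. daily in 400 μL: saline for 10 days, 5 mg/kg for 2 days, or 75/150 mg/kg for 10 days. Caliper volume was V=1/2·a·b². Values are relative to start volume, compared with placebo by Student's t test, and mice were killed on day 30.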

Compound	Activity (HT-29 [1])	GI50 (HT-29 [2])	IC50 (HT-29 [2])	Activity (HT-29 [3])	Activity (HT-29 [4])	GI50 [5]	IC50 [5]	IC50 (U-937)	GI50 [6]	IC50 [6]	GI50 (HepG2)	IC50 (HepG2)	GI50 (AGS)	IC50 (AGS)	GI50 (HeLa)	IC50 (HeLa)	Activity (HT-29 [8])	IC50 (THP-1)	Activity (HT-29 [9])	Activity (HT-29 [10])	other results
CC[C@@]1(O)C(=O)OCc2c1cc1n(c2=O)Cc2cc3ccccc3nc2-1 [CAMPTOTHECIN]	Active	30 nM	400 nM	Active	44.8%	10 nM	60 nM	300 nM	80 nM	1700 nM	100 nM	200 nM	10 nM	20 nM	40 nM	200 nM	Active	600 nM	Active	Active	Activity [7]: 84%; GI50 (A549): 10 nM; IC50 (A549): 40 nM; GI50 (MCF7): 10 nM; IC50 (MCF7): 1100 nM; IC50 (K562): 1400 nM; GI50 (PC-3): 700 nM; IC50 (PC-3): 1400 nM
CC[C@@]1(O)C(=O)OCc2c1cc1n(c2=O)Cc2cc3c(CN(C)C)c(O)ccc3nc2-1 [TOPOTECAN]	Active	80 nM	400 nM	Active	40.5%	400 nM	1400 nM	1100 nM	900 nM	2000 nM	1200 nM	1600 nM	100 nM	300 nM	80 nM	1600 nM	Active	1500 nM	Active	Active	Activity (HT-29 [11]): 76%; GI50 (A549): 900 nM; IC50 (A549): 1900 nM; GI50 (MCF7): 800 nM; IC50 (MCF7): 2000 nM; IC50 (K562): 1700 nM; GI50 (PC-3): 1300 nM; IC50 (PC-3): 2000 nM
